Test results published in publication PMC2771698 (Journal of medicinal chemistry, 2009).
“And” between values parts separate entries of the source, which are not always exact repeats. Equal values may be shown once. Read-outs that look alike come from different tables or passages of the source.

What was measured:
[1] = cited from earlier work
T. cruzi amastigotes = assay: T. cruzi; type: cell-based, Trypanosoma cruzi; settings: read-out: EC50 T. cruzi
Procedure, shortened: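 β-galactosidase-expressing Tulahuen strain grown as intracellular amastigotes in murine 3T3 fibroblasts, 96-well format, colorimetric read-out. Test compounds HPLC-purified to a single peak, with ≥95% estimated purity by 1H NMR. Each tested in triplicate to derive EC50.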

[2] = Single oral dose pharmacokinetics in BALB/c mice; type: in vivo; settings: single dose 50 mg/kg oral gavage; for AUC 0_5hr, Mouse 1, 2, 3 / Tmax, Mouse 1, 2, 3 / Cmax, Mouse 1, 2, 3: Balb/c mice, individual mice, 50 mg/kg; for Cmax, Mouse 1, 2, 3: plasma
[3] = test system: T. cruzi trypomastigotes (Tulahuen strain); assay: Efficacy in mice infected with T. cruzi; type: in vivo; settings: days 7–27 post-infection
Procedure, shortened: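 Female BALB/c mice (7–8 weeks) infected subcutaneously with 1×10^4 Tulahuen trypomastigotes; treatment began day 7 post-infection. Groups of 6 dosed by oral gavage twice daily for 21 days, 100 µL per dose in 20% (w/v) hydroxypropyl β-cyclodextrin; vehicle-only group included. Parasitemia counted in 5 µL tail blood under coverslip, 50 high-power fields, through day 97. Pre-morbid mice euthanized; survivors sacrificed day 100.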

T. cruzi = assay: PCR detection of T. cruzi parasitemia in blood of treated mice at day 100; type: in vivo; settings: for PCR parasite detection after 100 days post infection: days 7–27 post-infection, groups of 6
[4] = mice and rats; cited from earlier work
[5] = 50 mg/kg oral gavage twice per day
[6] = 20 mg/kg oral gavage twice per day

In the case of `c1ccc(-c2ccc(Cn3cncc3CNc3ccc(-c4cncs4)c(-c4ccccc4)c3)cc2)cc1` [Compound 27a], the “pharmacokinetic profile in mice” value [1] is listed as “good pharmacokinetic profile”.
For `c1ccc(-c2ccc(Cn3cncc3CNc3ccc(-c4nc5ccccc5s4)c(-c4ccccc4)c3)cc2)cc1` [Compound 27d], the “pharmacokinetic profile in mice” value [1] is listed as “good pharmacokinetic profile”.
`CC(C)c1ccc(Cn2cncc2CNc2ccc(-c3nc4ccccc4s3)c(-c3ccccc3)c2)cc1` [Compound 32a] gave an EC50 (T. cruzi amastigotes; Table 3, general structure III) of 860 nM.
`CCc1ccc(Cn2cncc2CNc2ccc(-c3nc4ccccc4s3)c(-c3ccccc3)c2)cc1` [Compound 32b] showed an EC50 (T. cruzi amastigotes; Table 3, general structure III) of 190 nM.
In the case of `Fc1ccc(Cn2cncc2CNc2ccc(-c3nc4ccccc4s3)c(-c3ccccc3)c2)c(F)c1` [Compound 32d], the EC50 (T. cruzi amastigotes; Table 3, general structure III) is reported as 630 nM.
Compound `Cc1ccccc1-c1ccc(Cn2cncc2CNc2ccc(-c3nc4ccccc4s3)c(-c3ccccc3)c2)cc1` [Compound 32f] has an EC50 (T. cruzi amastigotes; Table 3, general structure III) of 180 nM.
Compound `Cc1ccccc1-c1cc(NCc2cncn2Cc2ccc(-c3ccccc3)cc2)ccc1-c1nc2ccccc2s1` [Compound 32g] has an EC50 (T. cruzi amastigotes; Table 3, general structure III) of 42 nM.
Work on `Cc1cccc(-c2cc(NCc3cncn3Cc3ccc(-c4ccccc4)cc3)ccc2-c2nc3ccccc3s2)c1C` [Compound 32h] yielded an EC50 (T. cruzi amastigotes; Table 3, general structure III) of 101 nM.
Compound `c1ccc(Cn2cncc2CNc2cccc(-c3ccccc3)c2)cc1` [Compound 35e] has an EC50 (T. cruzi amastigotes; Table 4, general structure IV) of 400 nM.
Compound `Cc1ccccc1-c1cccc(NCc2cncn2Cc2ccccc2)c1` [Compound 35g] has an EC50 (T. cruzi amastigotes; Table 4, general structure IV) of 310 nM.
Work on `Cc1cccc(-c2cccc(NCc3cncn3Cc3ccccc3)c2)c1C` [Compound 35i] yielded an EC50 (T. cruzi amastigotes; Table 4, general structure IV) of 300 nM.
`c1ccc(Cn2cncc2CNc2cccc(-c3cccnc3)c2)cc1` [Compound 35j] gave an EC50 (T. cruzi amastigotes; Table 4, general structure IV) of 760 nM.
In the case of `Nc1cc(-c2ccccc2)ccc1Cn1cncc1CNc1ccc(Cl)c(-c2ccccc2)c1` [Compound 44a, (6-Chloro-biphenyl-3-yl)-[3-(3-amino-biphenyl-4-ylmethyl)-3H-imidazol-4-ylmethyl]-amine], the EC50 (T. cruzi amastigotes; Table 5, general structure V) is reported as 1.5 nM and 2.1 nM, the “AUC 0_5hr, Mouse 1, 2, 3” value [2] is reported as 6700 ng·h/mL and 5600 ng·h/mL and the “Tmax, Mouse 1, 2, 3” value [2] is reported as 1.0 h. The “Cmax, Mouse 1, 2, 3” value [2] was 1900 ng/mL, the “suppression of parasitemia in blood (microscopy)” value (shortened to “suppression of parasitemia”) [3, 5] was “dramatically suppressed” and the “PCR parasite detection after 100 days post infection” value (“PCR parasite detection” for short) (T. cruzi; [5]) was 6 of 6 mice.
Compound `N#Cc1ccc(NCc2cncn2Cc2ccc(-c3ccccc3)cc2N)cc1-c1ccccc1` [Compound 44b] has an EC50 (T. cruzi amastigotes; Table 5, general structure V) of 2.6 nM.
For `Nc1cc(-c2ccccc2)ccc1Cn1cncc1CNc1ccc(-c2nc3ccccc3s2)c(-c2ccccc2)c1` [Compound 44d], the “AUC 0_5hr, Mouse 1, 2, 3” value [2] was 32400 ng·h/mL and 29000 ng·h/mL, the “Tmax, Mouse 1, 2, 3” value [2] was 2.0 h and the “Cmax, Mouse 1, 2, 3” value [2] was 8600 ng/mL. The “drug loss from plasma out to 5 hr” value ([2]; mice) was “significant drug loss was not observed”, the “suppression of parasitemia” value [3, 6] was “dramatically suppressed” and the “suppression of parasitemia” value [3, 5] was “most suppression”. For the same compound, the “PCR parasite detection” value (T. cruzi; [6]) was 5 of 6 mice, the “PCR parasite detection” value (T. cruzi; [5]) was 2 of 6 mice and the “mice with parasitemia suppressed below PCR detectability” value (T. cruzi; 50 mg/kg twice per day, day 100) was 4 of 6.
`Nc1cc(-c2ccccc2)ccc1Cn1cncc1CNc1ccc(-c2cncs2)c(-c2ccccc2)c1` [Compound 44e] gave an EC50 (T. cruzi amastigotes; Table 5, general structure V) of 13 nM.
For `CC[C@@H]([C@H](C)O)n1ncn(-c2ccc(N3CCN(c4ccc(OC[C@@H]5CO[C@@](Cn6cncn6)(c6ccc(F)cc6F)C5)cc4)CC3)cc2)c1=O` [Posaconazole, posaconazole, reference compound], the “suppression of parasitemia” value [3, 6] is listed as “most suppression”, the “PCR parasite detection” value (T. cruzi; [6]) is listed as 0 of 6 mice and the terminal phase half-life [4] is listed as 7 to 9 h.
